# Test results reported in ChEMBL document CHEMBL1139452, “Synthesis and structure-activity relationships of 5,6,7,8-tetrahydro-4H-thieno[3,2-b]azepine derivatives: novel arginine vasopressin antagonists” (J Med Chem, 2004).
# Experiments:
# Vasopressin V2 receptor [1] = target: Vasopressin V2 receptor (Rattus norvegicus, UniProt Q00788); test: Inhibitory activity against arginine vasopressin V2 receptor using [3H]AVP as radioligand in rat […] medulla; format: tissue-based
# Procedure, shortened: (§1)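 Competition binding on plasma membrane preparations, with [3H]AVP (80 Ci/mmol, 1–2 nM) and graded test compound, in 100 mM Tris-HCl pH 7.5, 5 mM MgCl2, 1 mM EDTA, 0.1% BSA, ≤1% final DMSO. Incubated 20 min at 37 °C, stopped with ice-cold Tris pH 8.0, filtered on GF/B. Nonspecific binding: 1 μM AVP. IC50 by regression of displacement curves; n = 3, mean ± SEM.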
# Rattus norvegicus [2] = test: Diuretic effect was determined after peroral administration at a dose of 10 mg/kg in rats; format: functional, Urine; conditions: route oral
# Procedure, shortened: (§2)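 Male Sprague Dawley rats (250–350 g) fasted 16–20 h, some also without water for 16–20 h. Compound or vehicle given orally. Spontaneously voided urine collected over 4 h in metabolic cages and reported as mL/4 h; n = 3, mean ± SEM.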
# Vasopressin V2 receptor [3] = target: Vasopressin V2 receptor (Homo sapiens, UniProt P30518); test: Inhibitory activity against human recombinant arginine vasopressin V2 receptor using [3H]AVP as radioligand in CHO cells; format: cell-based; procedure, shortened: as §1
# Vasopressin V1 receptor [4] = target: Vasopressin V1 receptor (Rattus norvegicus, UniProt P48974+P30560); test: Inhibitory activity against arginine vasopressin V1 receptor using [3H]AVP as radioligand in rat liver; procedure, shortened: as §1
# Rattus norvegicus [5] = test: Antagonistic effect against AVP-induced hypertension in rats after intravenous administration; format: functional; conditions: read-out: ID50 (the source's name)
# Procedure, shortened: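 Male Sprague Dawley rats (250–350 g) under urethane anaesthesia (1.3 g/kg ip), with femoral artery and vein catheters, held at 37 °C. Compound or vehicle given iv (1 mL/kg) 2 min before AVP 30 mU/kg iv. ID50 is the dose inhibiting the maximal pressor response by 50%; n = 3, mean ± SEM.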
# Vasopressin V1 receptor [6] = target: Vasopressin V1 receptor (Homo sapiens, UniProt P37288+P47901); test: Inhibitory activity against arginine vasopressin V1 receptor using [3H]AVP as radioligand in human platelet; procedure, shortened: as §1
# Rattus norvegicus [7] = test: Diuretic effect was determined after peroral administration at a dose of 30 mg/kg in rats; format: functional, Urine; conditions: route oral; procedure, shortened: as §2
# Sequence of Vasopressin V2 receptor (Homo sapiens, UniProt P30518) (P30518 whole entry): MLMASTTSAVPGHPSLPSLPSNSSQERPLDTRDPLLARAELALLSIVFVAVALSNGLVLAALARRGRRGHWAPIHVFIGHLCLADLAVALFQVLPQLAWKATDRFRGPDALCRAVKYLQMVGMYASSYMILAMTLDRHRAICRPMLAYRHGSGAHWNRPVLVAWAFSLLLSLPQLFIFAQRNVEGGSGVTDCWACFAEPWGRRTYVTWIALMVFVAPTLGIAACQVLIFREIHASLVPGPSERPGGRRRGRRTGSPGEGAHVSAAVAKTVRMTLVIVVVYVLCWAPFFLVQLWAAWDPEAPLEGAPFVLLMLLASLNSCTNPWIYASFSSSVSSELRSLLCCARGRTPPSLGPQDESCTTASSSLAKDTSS
# Sequence of Vasopressin V2 receptor (Rattus norvegicus, UniProt Q00788) (Q00788 whole entry): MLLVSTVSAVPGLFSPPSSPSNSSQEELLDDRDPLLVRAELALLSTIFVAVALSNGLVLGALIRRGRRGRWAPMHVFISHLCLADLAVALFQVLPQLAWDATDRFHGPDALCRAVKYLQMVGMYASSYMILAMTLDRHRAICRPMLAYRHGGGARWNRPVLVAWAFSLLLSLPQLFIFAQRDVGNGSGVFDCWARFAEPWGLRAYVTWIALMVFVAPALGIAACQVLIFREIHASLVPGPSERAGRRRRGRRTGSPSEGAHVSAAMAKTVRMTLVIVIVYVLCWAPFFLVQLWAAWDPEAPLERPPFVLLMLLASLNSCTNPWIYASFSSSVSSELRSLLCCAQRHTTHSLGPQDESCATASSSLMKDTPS
Compound,IC50 (Vasopressin V2 receptor [1]),IC50 (Vasopressin V2 receptor [3]),IC50 (Vasopressin V1 receptor [4]),IC50 (Vasopressin V1 receptor [6]),Urine volume (Rattus norvegicus [2]),ED50 (Rattus norvegicus [5]),Urine volume (Rattus norvegicus [7])
O=C(Nc1ccc(C(=O)N2CCCN(Cc3cccnc3)c3sccc32)cc1)c1ccccc1-c1ccccc1,30 nM,60 nM,500 nM,700 nM,1.2 ml 4hr-1,0.14 mg/kg,–
COc1cc(C(=O)N2CCCC(N(C)C)c3sccc32)ccc1NC(=O)c1ccccc1-c1ccccc1 (stereo not given),10 nM,20 nM,2000 nM,3000 nM,9.3 ml 4hr-1,> 0.3 mg/kg,12 ml 4hr-1
O=C(Nc1ccc(C(=O)N2CCCN(CCN3CCCC3)c3sccc32)cc1)c1ccccc1-c1ccccc1,10 nM,200 nM,200 nM,800 nM,6.3 ml 4hr-1,> 0.3 mg/kg,–
CN(C)CCN(C)CCCCOc1cc(C(=O)N2CCCCc3sccc32)ccc1NC(=O)c1ccccc1-c1ccccc1,8 nM,80 nM,20 nM,5 nM,10.2 ml 4hr-1,0.02 mg/kg,–
CN1CCN(CCN2CCCN(C(=O)c3ccc(NC(=O)c4ccccc4-c4ccccc4)cc3)c3ccsc32)CC1,10 nM,50 nM,200 nM,1000 nM,7.4 ml 4hr-1,> 0.3 mg/kg,–
CN(C)C1CCN(C(=O)COc2cc(C(=O)N3CCCCc4sccc43)ccc2NC(=O)c2ccccc2-c2ccccc2)CC1,4 nM,8 nM,20 nM,50 nM,15 ml 4hr-1,0.02 mg/kg,–
O=C(Nc1ccc(C(=O)N2CCCN(Cc3ccccc3)c3sccc32)cc1)c1ccccc1-c1ccccc1,70 nM,80 nM,500 nM,400 nM,–,> 0.3 mg/kg,–
CN1CCCN(CC(=O)N2CCCN(C(=O)c3ccc(NC(=O)c4ccccc4-c4ccccc4)cc3)c3ccsc32)CC1,100 nM,> 10000 nM,> 10000 nM,> 10000 nM,–,–,–
O=C(Nc1ccc(C(=O)N2CCCCc3sccc32)cc1OCCCC(=O)N1CCC(N2CCCCC2)CC1)c1ccccc1-c1ccccc1,20 nM,30 nM,20 nM,10 nM,8 ml 4hr-1,0.03 mg/kg,–
O=C(Nc1ccc(C(=O)N2CCCCc3sccc32)cc1O)c1ccccc1-c1ccccc1,< 10 nM,< 10 nM,200 nM,60 nM,2.3 ml 4hr-1,0.04 mg/kg,–
CN(C)CCN1CCCN(C(=O)c2ccc(NC(=O)c3ccccc3-c3ccccc3)cc2)c2ccsc21,20 nM,80 nM,300 nM,400 nM,6.7 ml 4hr-1,0.31 mg/kg,–

# Continued, in another order:
IC50 (Vasopressin V2 receptor [1]),IC50 (Vasopressin V2 receptor [3]),IC50 (Vasopressin V1 receptor [4]),IC50 (Vasopressin V1 receptor [6]),Compound,Urine volume (Rattus norvegicus [2]),ED50 (Rattus norvegicus [5]),Urine volume (Rattus norvegicus [7])
6 nM,9 nM,4 nM,4 nM,CCN(CC)C1CCN(C(=O)CCCOc2cc(C(=O)N3CCCCc4sccc43)ccc2NC(=O)c2ccccc2-c2ccccc2)CC1,18 ml 4hr-1,0.01 mg/kg,–
7 nM,1 nM,3 nM,5 nM,CN1CCN(CCCCOc2cc(C(=O)N3CCCCc4sccc43)ccc2NC(=O)c2ccccc2-c2ccccc2)CC1,16.9 ml 4hr-1,< 0.01 mg/kg,–
3 nM,10 nM,20 nM,50 nM,CN1CCCN(C(=O)CCCOc2cc(C(=O)N3CCCCc4sccc43)ccc2NC(=O)c2ccccc2-c2ccccc2)CC1,19.1 ml 4hr-1,0.008 mg/kg,–
< 1 nM,2 nM,2 nM,< 1 nM,CN1CCCN(CCCOc2cc(C(=O)N3CCCCc4sccc43)ccc2NC(=O)c2ccccc2-c2ccccc2)CC1,18.3 ml 4hr-1,0.03 mg/kg,–
1 nM,6 nM,20 nM,10 nM,CN1CCN(C(=O)CCCOc2cc(C(=O)N3CCCCc4sccc43)ccc2NC(=O)c2ccccc2-c2ccccc2)CC1,17.6 ml 4hr-1,0.03 mg/kg,–
3 nM,20 nM,6 nM,3 nM,CN(C)C1CCN(C(=O)CCCOc2cc(C(=O)N3CCCCc4sccc43)ccc2NC(=O)c2ccccc2-c2ccccc2)CC1,22 ml 4hr-1,0.005 mg/kg,–
